The source of these data is ChEMBL document CHEMBL1671657, “MurF inhibitors with antibacterial activity: effect on muropeptide levels” (Antimicrob Agents Chemother, 2009).

≈ marks a conversion by molar mass, not a printed value. Calls of active or inactive are those of the source. The calls are words filed in the database; no cut-off is given here. Bridge positions count the residues as written; N and C are the ends. Square brackets hold non-standard residues; d marks the D form. Peptide text beside a SMILES is read from it. Dab = NCC[C@H](N)C(=O)O

Test [1] deals with Escherichia coli. The experiment in a line: Antimicrobial activity against LPS-deffective Escherichia coli OC2530 by broth microdilution method. It is filed as functional. Summed up:
(§1)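 MICs by CLSI broth microdilution. Where polymyxin B nonapeptide was included, it was present at 2 μg/ml alongside the test compound.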
For orientation: In broth dilution the organism is exposed to a series of concentrations in liquid medium.

The test system of test [2] is Escherichia coli. The test can be described thus: Antimicrobial activity against Escherichia coli OC2605 by broth microdilution method. The format is functional. Summed up:
(§2)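 CLSI broth microdilution MIC; strains from the sponsor's in-house collection.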

Test [3] has as its system Escherichia coli. The test can be described thus: Antimicrobial activity against Escherichia coli OC9040 by broth microdilution method. It is filed as functional. A digest of the protocol: as §1
In test [4] the test system is Escherichia coli. The test can be described thus: Antimicrobial activity against Escherichia coli ATCC 25922 by broth microdilution method. The format is functional. Summed up:
as §1

Test [5] has as its system Enterococcus faecalis. The experiment in a line: Antimicrobial activity against Enterococcus faecalis ATCC 29212 by broth microdilution method. The format is functional. A digest of the protocol: as §1
Test [6] concerns Enterococcus faecium. The experiment in a line: Antimicrobial activity against Enterococcus faecium OC3312 by broth microdilution method. The format is functional. A digest of the protocol: as §1
In test [7] the test system is Staphylococcus aureus. The experiment in a line: Antimicrobial activity against Staphylococcus aureus ATCC 29213 by broth microdilution method. The format is functional. A digest of the protocol:
as §1

Test [8] has as its system Staphylococcus aureus. The experiment in a line: Antimicrobial activity against methicillin-resistant Staphylococcus aureus OC3726 by broth microdilution method. The format is functional. Summed up: as §2
Test [9] has as its system Staphylococcus aureus. The test can be described thus: Antimicrobial activity against methicillin-resistant Staphylococcus aureus OC2878 by broth microdilution method. It is filed as functional. A digest of the protocol:
as §2

The subject of test [10] is Staphylococcus aureus. The experiment in a line: Antimicrobial activity against Staphylococcus aureus OC4172 by broth microdilution method. The format is functional. A digest of the protocol:
as §1

Test [11] can be described thus: Inhibition of Escherichia coli MurF.
The test system of test [12] is Staphylococcus aureus. The test can be described thus: Antimicrobial activity against Staphylococcus aureus ATCC 29213 assessed as growth inhibition. It is filed as functional, organism-based.
The test system of test [13] is Staphylococcus aureus. The experiment in a line: Antimicrobial activity against Staphylococcus aureus ATCC 29213 assessed as cell lysis. It is filed as functional, organism-based.
Test [14] relates to Staphylococcus aureus. The experiment in a line: Bacteriostatic activity against Staphylococcus aureus ATCC 29213 at 2 times MIC. The format is functional, organism-based.
In test [15] the test system is Staphylococcus aureus. The test can be described thus: Inhibition of Staphylococcus aureus ATCC 29213 MurF assessed as UDP-MurNAc-tripeptide substrate level at MIC by HPLC (reference value: 1 mAU). Summed up: (§3)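 After 30 min, muropeptides were extracted and quantified by HPLC peak area, normalized to the control. The HPLC detection limit was 12 mAU. Results are representative of two independent experiments.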

Test [16] concerns Staphylococcus aureus. The test can be described thus: Inhibition of Staphylococcus aureus ATCC 29213 MurF assessed as UDP-MurNAc-tripeptide substrate level at 2 times MIC by HPLC (reference value: 1 mAU). A digest of the protocol:
as §3

Test [17] deals with Staphylococcus aureus. The test can be described thus: Inhibition of Staphylococcus aureus ATCC 29213 MurF assessed as UDP-MurNAc-tripeptide substrate level at 4 times MIC by HPLC (reference value: 1 mAU). A digest of the protocol:
as §3

The test system of test [18] is Staphylococcus aureus. The experiment in a line: Inhibition of Staphylococcus aureus ATCC 29213 MurF assessed as UDP-MurNAc-pentapeptide product level at MIC by HPLC ([…]).
Test [19] concerns Staphylococcus aureus. The test can be described thus: Inhibition of Staphylococcus aureus ATCC 29213 MurF assessed as UDP-MurNAc-pentapeptide product level at 2 times MIC by HPLC (reference value: 1 mAU). Summed up: as §3
Test [20] deals with Staphylococcus aureus. The experiment in a line: Inhibition of Staphylococcus aureus ATCC 29213 MurF assessed as UDP-MurNAc-pentapeptide product level at 4 times MIC by HPLC (reference value: 1 mAU). A digest of the protocol:
as §3

For test [21], the system named is Escherichia coli. The test can be described thus: Antimicrobial activity against LPS-deffective Escherichia coli OC2530 assessed as cell aggregation at 0.5 times MIC by light microscopy relative to untreated control. It is filed as functional, organism-based. A digest of the protocol: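 Cells were fixed on a glass slide under a coverslip and viewed by light microscopy at ×100/×1.25 oil immersion. Representative images were taken.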

Test [22] relates to Escherichia coli. The test can be described thus: Antimicrobial activity against LPS-deffective Escherichia coli OC2530 harboring pMurF plasmid by broth microdilution method in presence of chloramphenicol. The format is functional. Summed up: (§4)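 CLSI broth microdilution MIC for OC2530 carrying plasmid (empty pASK or pMurF). Medium contained chloramphenicol 3 μg/ml to keep the plasmid and AHT 100 ng/ml to induce MurF expression.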

Test [23] relates to Escherichia coli. The experiment in a line: Antimicrobial activity against LPS-deffective Escherichia coli OC2530 harboring pASK plasmid by broth microdilution method in presence of chloramphenicol. The format is functional. Summed up: as §4
Test [24] relates to Escherichia coli. The test can be described thus: Inhibition of LPS-deficient Escherichia coli OC2530 MurF assessed as UDP-MurNAc-tripeptide substrate level at 2 times MIC by HPLC (reference value: 1 mAU).
The test system of test [25] is Escherichia coli. The test can be described thus: Inhibition of LPS-deficient Escherichia coli OC2530 MurF assessed as UDP-MurNAc-pentapeptide product level at 2 times MIC by HPLC (reference value: 1 mAU).
Test [26] has as its system Escherichia coli. The test can be described thus: Inhibition of LPS-deficient Escherichia coli OC2530 MurF harboring pASK plasmid assessed as UDP-MurNAc-tripeptide substrate level at 2 times MIC by HPLC (reference value: 63 +/- 4 mAU). A digest of the protocol:
(§5)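 Compound added at 2× MIC from 500× stock (DMSO control). After 30 min, muropeptides extracted and quantified by HPLC peak area (mAU); representative of two independent experiments.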

The test system of test [27] is Escherichia coli. The experiment in a line: Inhibition of LPS-deficient Escherichia coli OC2530 MurF harboring pMurF plasmid assessed as UDP-MurNAc-tripeptide substrate level at 2 times MIC by HPLC (reference value: 220 +/- 65 mAU). Summed up:
as §5

In test [28] the test system is Escherichia coli. The test can be described thus: Inhibition of LPS-deficient Escherichia coli OC2530 MurF harboring pASK plasmid assessed as UDP-MurNAc-pentapeptide product level at 2 times MIC by HPLC (Rvb =880 +/- 17 mAU). A digest of the protocol: as §5
Test [29] deals with Escherichia coli. The experiment in a line: Inhibition of LPS-deficient Escherichia coli OC2530 MurF harboring pMurF plasmid assessed as UDP-MurNAc-pentapeptide product level at 2 times MIC by HPLC (reference value: 2674 +/- 696 mAU). Summed up: as §5
Test [30] concerns Escherichia coli. The test can be described thus: Bactericidal activity against LPS-deffective Escherichia coli OC2530 at 2 times MIC by CFU quantitation.

As a reminder, the MIC is the lowest concentration found to suppress growth. On to `CC(C)C[C@@H]1NC(=O)[C@@H](Cc2ccccc2)NC(=O)[C@H](CCN)NC(=O)[C@@H](NC(=O)[C@H](CCN)NC(=O)[C@@H](N)[C@@H](C)O)CCNC(=O)[C@H]([C@@H](C)O)NC(=O)[C@H](CCN)NC(=O)[C@H](CCN)NC1=O` [POLYMYXIN B NONAPEPTIDE] (H-T[Dab][Dab][Dab][dF]L[Dab][Dab]T; lactam 3-C), for which the minimal inhibitory concentration (MIC) is 16 µg/mL (≈ 16.6 µM) in test [1]; 32 µg/mL (≈ 33.2 µM) in test [2]; 64 µg/mL (≈ 66.4 µM) in [3]; 64 µg/mL (≈ 66.4 µM) in [4]; more than 64 µg/mL in [5]; more than 64 µg/mL in test [6]. Besides, the minimal inhibitory concentration (MIC) in test [7], in [8], in test [9] and in test [10] was more than 64 µg/mL in each case.
Usually IC50 stands for the midpoint of a concentration-inhibition curve. Read a low IC50 as greater potency. `COc1ccc2nc(OC)c([C@@H](c3ccccc3)[C@](O)(CCc3ccccc3)CCN(C)C)cc2c1` displayed an IC50 in test [11] of 29 µM. The MIC in [1] was 8 µg/mL (≈ 16.5 µM); in test [2], more than 32 µg/mL; in test [3], more than 32 µg/mL; in test [4], more than 32 µg/mL; in test [5], 8 µg/mL (≈ 16.5 µM); in test [6] it was 8 µg/mL (≈ 16.5 µM). In addition, the minimum inhibitory concentration (MIC) in test [7], in [8], in test [9] and in test [10] was 8 µg/mL (≈ 16.5 µM) throughout. Besides, the inhibition entry in test [12] is “Dose-dependent effect”. For the same molecule, the outcome in test [13] was inactive. Moreover, the outcome in test [14] was Active. Besides, the Activity (fold of control) was more than 10 in test [15]; more than 38 in [16]; more than 67 in test [17]; 0.6 in test [18]; 0.34 in [19]; 0.21 in test [20].
As to `N[C@@H]1CONC1=O` [CYCLOSERINE], the MIC in test [1] is 64 µg/mL (≈ 627 µM); in test [2], 16 µg/mL (≈ 157 µM); in [3], 32 µg/mL (≈ 313 µM); in test [4], 32 µg/mL (≈ 313 µM); in test [5], 128 µg/mL (≈ 1250 µM); in test [6], 64 µg/mL (≈ 627 µM). The MIC in test [7] was 32 µg/mL (≈ 313 µM); in [8], 32 µg/mL (≈ 313 µM); in test [9], 64 µg/mL (≈ 627 µM); in [10], 32 µg/mL (≈ 313 µM); in [22], 64 µg/mL; in test [23], 64 µg/mL. Moreover, the outcome in [21], in [14] and in test [30] was Active. Moreover, the Activity (fold of control) in test [24] was 30; in test [16], more than 100; in test [25], 0.12; in [19], 0.33. Besides, the Activity stood at 2260 mAU in test [26], 5090 mAU in test [27], 146 mAU in test [28] and 181 mAU in test [29].
